Our source for the plasma protein bound values is PubChem BioAssay AID1937 (Sanford-Burnham Center for Chemical Genomics, 2009).

Molecules are shown by their SMILES.

This series concerns Mouse plasma protein binding, RED dialysis, LC/MS/MS. Description: fraction bound to mouse plasma proteins – biochemical, rapid equilibrium dialysis, LC/MS/MS, ADME assay, late-stage follow-up (AID 1937). Conditions: stronger effect = higher value. In short, it runs like this:
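System: mouse plasma in RED dialysis device / Medium: PBS pH 7.4 dialysis buffer / Compound dosing: two final plasma concentrations, 1 µM and 10 µM, with 0.1% DMSO / Incubation: dialysis for 4 h at 37 °C with shaking / Signal: LC/MS/MS of both dialysis chambers / Measure: percent bound, from buffer-to-plasma concentration ratio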

Regarding `CC1Cc2cc(S(=O)(=O)N3CCN(c4ccc(Cl)cc4)CC3)ccc2N1C(=O)C1CC1` (configuration not stated), the plasma protein bound by setting is: (at 1 µM) 99.8%; (bound, at 10 µM) 99.8%.
